Bioassay records as filed in PubChem BioAssay.
Most compounds without a hit are left out; they make up all but 1.9% or so of the library.
PP1 counter – blocks human PP1-alpha phosphatase, a PP5 counter-screen; P62136; inhibition, % at 6.7 µM; actives 0.9% (n = 320,000); AID 2235; purified PP1alpha, OMFP fluorescence;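 active = inhibition above the mean inhibition of all tested compounds plus 3 SD, computed separately for each screening campaign, cut at about 15% in these data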
Target sequence (P62136 whole entry, looked up): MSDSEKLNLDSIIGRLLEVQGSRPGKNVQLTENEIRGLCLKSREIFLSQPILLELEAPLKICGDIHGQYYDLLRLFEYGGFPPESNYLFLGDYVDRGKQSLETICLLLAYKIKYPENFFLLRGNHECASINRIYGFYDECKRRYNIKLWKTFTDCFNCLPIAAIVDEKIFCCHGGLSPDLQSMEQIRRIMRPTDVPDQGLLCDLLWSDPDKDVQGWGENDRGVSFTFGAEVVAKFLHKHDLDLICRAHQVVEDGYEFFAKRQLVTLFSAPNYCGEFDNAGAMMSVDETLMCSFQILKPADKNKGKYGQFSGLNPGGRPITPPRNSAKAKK
STEP inh – STEP (human) phosphatase inhibition; P54829; recombinant STEP, OMFP fluorogenic substrate, fluorescence; inhibition, % at 20 µM; actives 0.25% (n = 360,000); AID 588621;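 active = inhibition at 20 µM, scaled per plate between control wells, above about 37%, limit read from the data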;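 note: 0% = DMSO with enzyme and substrate and 100% = substrate only without enzyme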
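System: STEP phosphatase, cell-free reaction; Buffer or medium: Bis-Tris pH 6.0 buffer with DTT, detergent; Incubation: 20 min at room temperature, dark; Measured by: fluorescence, 480/540 nm.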
LMPTP inh – LMPTP (human) inhibition. actives 0.22% (n = 360,000). P24666. inhibition, % at 20 µM. recombinant LMPTP-A, OMFP fluorogenic substrate, fluorescence intensity;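 active = compounds that cut the enzyme signal by at least half of the control window in the single-dose screen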;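 note: plate controls were DMSO wells with enzyme plus substrate for no effect and substrate without enzyme for full effect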
Target sequence (P24666 whole entry, looked up): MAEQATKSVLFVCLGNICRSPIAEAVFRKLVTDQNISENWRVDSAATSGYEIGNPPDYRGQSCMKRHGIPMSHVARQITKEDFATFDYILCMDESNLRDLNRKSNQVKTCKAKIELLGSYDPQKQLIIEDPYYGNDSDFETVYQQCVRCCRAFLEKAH
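Test system: LMPTP-A phosphatase enzyme; input: 0.625 nM LMPTP-A final; reagent: OMFP substrate, 400 µM final; compound dosing: 20 µM single dose, 3% DMSO; incubation: 50 min dark incubation at room temperature; measured by: endpoint fluorescence intensity from OMFP dephosphorylation; measure: % inhibition relative to no-enzyme and uninhibited control wells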
PP5 primary – PP5 (human) phosphatase inhibition; purified PP5c, OMFP substrate fluorescence; inhibition, % at 6.7 µM; actives 0.18% (n = 320,000); AID 1987;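 active = inhibition above the campaign's mean inhibition across all tested compounds plus 3 SD, cut at about 9.5% in these data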;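 note: 0% = DMSO only and 100% = 100 µM cantharidin control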
Scp-1 inhibitor – blocks human Scp-1 phosphatase activity. Q9GZU7. AID 493091. inhibition, % at 20 µM. Recombinant Scp1, phosphopeptide, malachite green phosphate absorbance. actives 0.88% (n = 340,000);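 active = inhibition above about 50% at 20 µM, limit read from the data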;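 note: plate controls were DMSO wells with enzyme for no effect and wells lacking enzyme for full effect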
Target sequence (Q9GZU7 76-261 limits assumed): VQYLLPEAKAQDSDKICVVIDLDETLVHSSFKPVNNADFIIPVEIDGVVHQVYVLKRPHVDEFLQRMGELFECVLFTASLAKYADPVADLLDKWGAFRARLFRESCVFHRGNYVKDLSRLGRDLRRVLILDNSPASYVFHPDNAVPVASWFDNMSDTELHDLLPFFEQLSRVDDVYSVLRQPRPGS
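Times: enzyme reaction 45 min at room temperature, colour 5 min, stabilisation 30 min. Material: SCP-1 catalytic fragment, aa 76-261. Medium: Acidic Tris acetate buffer with magnesium and detergent. Signal: colorimetric free-phosphate detection, absorbance 630 nm. Read-out basis: % inhibition of SCP-1 phosphate liberation. Reagent: Phosphorylated 17-residue peptide substrate.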
PP5 conf – confirmation of human PP5 phosphatase inhibitors; shares compounds with PP5 primary; Purified PP5, fluorogenic phosphatase substrate, fluorescence; inhibition, % at 6.7 µM; actives 22% (n = 460); in the data active = inhibition above about 9.5%
PP1 inh counter – inhibits human PP1 phosphatase in PP5 counter-screen | shares compounds with PP5 primary | actives 4% (n = 460) | inhibition, % at 6.7 µM | PP1 enzyme, fluorescent phosphatase substrate; in the data active = inhibition above about 16%
* = called active by the depositor; x = not tested or not shown.

SMILES | PP1 counter | STEP inh | LMPTP inh | PP5 primary | Scp-1 inhibitor | others
N/C(=N\N=C/c1ccc(-c2ccc(O)c(C(=O)O)c2)o1)N[N+](=O)[O-] | 5 | 71* | 30 | 2 | 80*
O=c1c2ccccc2[nH]c(=S)n1-c1ccc(Br)cc1 | 20* | -1 | 0 | -6 | -6
CN1C(=O)NC(=O)/C(=C/c2ccc([N+](=O)[O-])o2)C1=O | 0 | x | x | 3 | 62*
CC(C)c1ccc(N2C(=O)NC(=O)/C(=C/C=C/c3ccco3)C2=O)cc1 | 17* | 4 | 0 | 4 | 2
O=C(O)Cn1cc(/C=C2\C(=O)NC(=O)N(Cc3ccco3)C2=O)c2ccccc21 | -1 | 7 | 5 | 3 | 53*
CCCCn1c(NC(=O)c2ccc(Br)o2)c(C(=O)OCC)c2nc3ccccc3nc21 | 4 | -1 | 2 | 13* | -3
O=c1c2cc(Br)ccc2[nH]c(=S)n1-c1ccccc1 | 8 | 0 | 0 | 1 | -3
C/C=C(\C)C(=O)OC1C(C)=C2C(C1OC(=O)CCCCC)C(C)(OC(C)=O)CC(OC(=O)CCC)C1(O)C2OC(=O)C1(C)O (stereo not drawn) | 6 | x | x | 11* | x | PP5 conf=11*;PP1 inh counter=11
O=C(Nc1cccc2ccccc12)c1nn(C23CC4CC(CC(C4)C2)C3)cc1Br | 3 | 4 | 5 | 2 | -10
O=[N+]([O-])c1ccc(C(c2ccc([N+](=O)[O-])cc2)c2ccc([N+](=O)[O-])cc2)cc1 | x | 0 | 4 | x | 9
Cn1ncnc2c(=O)n(C)c(=O)nc1-2 | 38* | 85* | 75* | 13* | -8
O=c1[nH]c2ccccc2n1C1CCN(Cc2ccc(-c3[nH]c4cc5ncnc5cc4nc3-c3ccccc3)cc2)CC1 | x | x | 84* | x | x
COc1ccc(CCn2c(O)c(C=NCc3ccc4c(c3)OCO4)c(=O)[nH]c2=O)cc1OC | -2 | 0 | 1 | 0 | -9
CNCC(=O)c1ccc(O)c(O)c1 | x | 2 | 56* | x | x
CN1C(=O)NC(=O)/C(=C\c2ccc([N+](=O)[O-])o2)C1=O | -1 | 44* | 11 | 4 | 53*
O=c1[nH]c(CN2CC=C(c3ccccc3)CC2)nc2cc(C(F)(F)F)ccc12 | 4 | 3 | -4 | -1 | 1
O=C1CC(N2CCC(n3c(=O)[nH]c4ccccc43)CC2)C(=O)N1Cc1ccccc1 (stereo not drawn) | 1 | 0 | 2 | 2 | 3
O=C1NC(=S)NC(=O)C1=Cc1ccc(Br)s1 | -2 | 20 | 10 | 3 | 84*
CN(C)[C@@H]1C(=O)C(C(N)=O)=C(O)[C@@]2(O)C(=O)C3=C(O)c4c(O)cccc4[C@@](C)(O)[C@H]3C[C@@H]12 | 29* | x | x | -2 | x
Cc1cc(/C=C2\C(=O)NC(=O)N(c3ccc(F)cc3)C2=O)c(C)n1-c1cccc(C(=O)O)c1 | -3 | 2 | -1 | 3 | 11
CCOc1ccc(N2C(=O)/C(=C/c3ccco3)C(=O)NC2=S)cc1 | 5 | 100* | 92* | 1 | 94*
Cn1c(NN=O)nc2ccccc21 | 3 | 4 | 3 | 3 | -1
Cc1ccc(N2C(=O)NC(=O)/C(=C/C=C/c3ccco3)C2=O)cc1 | 1 | -1 | 0 | 1 | 6
O=C1Nc2ccccc2/C1=C/c1cnc[nH]1 | -2 | 2 | -1 | 3 | 82*
CCCCN1C(=O)/C(=C/C=C/c2ccco2)C(=O)NC1=S | x | 15 | 6 | x | 74*
SMILES | PP1 counter | STEP inh | LMPTP inh | PP5 primary | Scp-1 inhibitor | others
C[n+]1c(-c2ccccc2)c2cc(N)ccc2c2ccc(N)cc21 | 8 | 6 | 81* | 2 | -4
O=C1CN=C(c2ccccc2)c2ccccc2N1Cc1ccc(C(F)(F)F)cc1 | -1 | 0 | 1 | 13* | -4 | PP5 conf=-1;PP1 inh counter=0
CCOc1ccc(N2C(=O)/C(=C\c3cccs3)C(=O)NC2=S)cc1 | -1 | x | x | -1 | 11
CCc1cc2c(N3CCN(C)CC3)ncnc2s1 | 0 | -4 | -1 | 0 | -3
CC[C@H]1c2ccccc2[C@@H]2CC[C@H]1N2c1ccccc1 | x | x | 2 | x | x
Cc1ccc2c(c1)C1CN(C)CCC1N2C(=O)c1cccs1 (stereo not drawn) | -2 | -3 | 0 | 3 | -12
COc1ccc(/C=N/N=C(/N)N[N+](=O)[O-])c(OC)c1 | -3 | 1 | -1 | 3 | 0
CS(=O)(=O)N1Cc2cnnn2-c2ccccc2C1C#N (stereo not drawn) | x | 2 | -1 | x | 8
CCCC(C)C1(CC)C(=O)NC(=Nc2ccc(OC)cc2)NC1=O (stereo not drawn) | 1 | 2 | 0 | 0 | -1
Cc1ccc(N2C(=O)NC(=O)/C(=C/c3ccoc3)C2=O)cc1 | x | 95* | 56* | x | 84*
O=c1[nH]c(=O)n(CCc2ccc(F)cc2)c(O)c1C=NCc1ccc2c(c1)OCO2 | -2 | 14 | 50* | -1 | -6
O=C1NC(=O)C(=Cc2ccc(-c3cc(Cl)ccc3[N+](=O)[O-])o2)C(=O)N1 | x | 9 | 23 | x | 69*
c1ccc2cc(CC3=NCCN3)ccc2c1 | -4 | -2 | -1 | -1 | -11
COc1ccc2c(c1)/C(=C/c1cnc[nH]1)C(=O)N2 | -4 | 1 | -1 | -5 | -9
c1ccc(C2c3ccccc3-n3nncc3CN2CC2CCCCC2)cc1 (stereo not drawn) | x | 4 | 5 | x | 0
Cc1[nH]n(-c2ccccc2)c(=O)c1C(c1ccc([N+](=O)[O-])cc1)c1c(C)[nH]n(-c2ccccc2)c1=O | -1 | 4 | 13 | 9.9* | -1 | PP5 conf=16*;PP1 inh counter=9
Cc1ccc(N2C(=O)NC(=O)/C(=C/c3cnn(-c4ccc(C)cc4)c3)C2=O)cc1 | 5 | 1 | -1 | -4 | -8
Cc1ccc2c(c1)C1C[N+](C)(CC(=O)c3ccc(Cl)cc3Cl)CCC1N2C(=O)c1ccc(F)cc1 (stereo not drawn) | x | -2 | 0 | x | 95*
Cc1cc(/C=C2\C(=O)NC(=O)N(c3ccccc3)C2=O)c(C)n1-c1ccc(C(=O)O)c(Cl)c1 | x | 46* | 1 | x | 40
COc1cccc(NP(=O)(Oc2ccccc2)Oc2ccccc2)c1 | 4 | 0 | 0 | 7 | -3
CN(C)C1C(=O)C(C(N)=O)=C(O)C2(O)C(=O)C3=C(O)c4c(O)cccc4C(C)(O)C3CC12 (stereo not drawn) | 6 | 0 | 7 | 0 | 8
Cc1c2ccncc2c(C)c2c1[nH]c1ccccc12 | 31* | 0 | 43 | -1 | -6
CCC/C=C(\CCC)C(NP(=O)(c1ccccc1)c1ccccc1)c1ccccc1 (stereo not drawn) | 4 | x | x | 4 | x
